# Laboratory results published in ChEMBL document CHEMBL1134616, “Novel 7-oxyiminomethyl derivatives of camptothecin with potent in vitro and in vivo antitumor activity” (J Med Chem, 2001).
# How the values were obtained:
# [1] = Cytotoxicity against human non-small-cell lung carcinoma cell line H460 (NSCLC-H460); format: functional, cell-based
# How it was run: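 Logarithmically growing cells were seeded in duplicate, exposed to drug for 1 h starting 24 h after seeding, and counted by Coulter counter 72 h after exposure. Drug was dissolved in DMSO before dilution. The IC50 is the concentration giving a 50% decrease in growth relative to untreated control.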
# [2] = Log 10 cell kill induced in mice bearing lung carcinoma LX-1 at a oral dose of 15 mg/kg; format: functional, Mus musculus
# How it was run: (§1)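 Nude athymic CD1 mice, 8–10 weeks, carrying s.c. human lung tumor fragments in both flanks. Given per os on a q4dx4 schedule at 10 mL/kg, starting when tumors were visible but not measurable. Volume = d²×D/2. Log10 cell kill = T−C/3.32 × tumor doubling time, where T and C are the days for treated and control tumors to reach a mean volume of 1000 mm³.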
# NCI-H460 [3] = assay: Percentage inhibition of tumor volume in treated versus control mice against human Non-Small-Cell tumor xenograft at a oral dose of 15 mg/kg; format: functional; settings: Mus musculus
# How it was run: (§2)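 Nude athymic CD1 mice, 8–10 weeks old, with human lung tumor fragments implanted s.c. in both flanks. Oral dosing in 10 mL/kg, q4dx4, started when tumors were visible but not measurable. Tumor volume = d²×D/2 from caliper diameters. Percent inhibition of treated versus control volume taken 7–10 days after the last dose. Volumes compared by Student's t test, P<0.05.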
# NCI-H460 [4] = assay: Percentage inhibition of tumor volume in treated versus control mice against human Non-Small-Cell tumor xenograft at a oral dose of 9 mg/kg; format: functional; settings: Mus musculus; how it was run: as §2
# [5] = Percentage of body weight loss CD1 mice with human Non-Small-Cell tumor xenograft at a oral dose of 9 mg/kg; format: functional; settings: dose 15 mg/kg, in the assay text read “oral dose of 15 mg/kg” for “oral dose of 9 mg/kg”
# How it was run: (§3)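 Nude athymic CD1 mice, 8–10 weeks old, bearing s.c. human lung tumor xenografts in both flanks. Given oral drug in 10 mL/kg on a q4dx4 schedule, beginning when tumors were visible but not measurable. Read-out is percent body weight loss after drug treatment.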
# NCI-H460 [6] = assay: Complete response in CD1 mice with human Non-Small-Cell tumor xenograft at a oral dose of 9 mg/kg; format: functional
# How it was run: (§4)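 Nude athymic CD1 mice, 8–10 weeks old, carrying serially passaged human lung tumor fragments implanted s.c. in both flanks. Oral dosing in 10 mL/kg on a q4dx4 schedule, begun once tumors were visible but not yet measurable. Complete response means no detectable tumor for at least 10 days after the end of treatment.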
# Homo sapiens = assay: Percentage inhibition of tumor volume in treated versus control mice against human Non-Small-Cell tumor xenograft at a oral dose of 5 mg/kg; format: functional; how it was run: as §2
# NCI-H460 [7] = assay: Percentage of body weight loss in CD1 mice with human Non-Small-Cell tumor xenograft at a oral dose of 5 mg/kg; format: functional; how it was run: as §3
# [8] = (§5) No. of dead mice/ total No. of mice with human Non-Small-Cell tumor xenograft at a oral dose of 9 mg/kg; format: ADME, organism-based; set-up: dose 9 mg/kg, route oral; settings: in vivo
# How it was run: (§6)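 Human lung tumor s.c. xenografts (fragments, both flanks) in nude athymic CD1 mice aged 8–10 weeks. Oral q4dx4 dosing at 10 mL/kg, begun when tumors were visible but not measurable. Toxicity is recorded as the number of dead mice over the total number of treated mice.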
# NCI-H460 [9] = assay: as §5; format: ADME, organism-based; set-up: dose 9 mg/kg, route oral; settings: in vivo; how it was run: as §6
# [10] = Complete response in mice bearing lung carcinoma LX-1 at a oral dose of 15 mg/kg; format: functional, Mus musculus; how it was run: as §4
# [11] = No. of dead mice/ total No. of mice bearing lung carcinoma LX-1 at a oral dose of 15 mg/kg; format: ADME, organism-based; set-up: dose 15 mg/kg, route oral; settings: mouse, in vivo; how it was run: as §6
# NCI-H460 [12] = assay: Log 10 cell kill induced in mice with human Non-Small-Cell tumor xenograft at a oral dose of 5 mg/kg; format: functional; how it was run: as §1
# [13] = Percentage of body weight loss in mice bearing lung carcinoma LX-1 at a oral dose of 15 mg/kg; format: functional, Mus musculus; how it was run: as §3
# [14] = Percentage inhibition of tumor volume in treated versus control mice bearing lung carcinoma LX-1 at a oral dose of 15 mg/kg; format: functional; settings: Mus musculus; how it was run: as §2
# NCI-H460 [15] = assay: Complete response in CD1 mice with human Non-Small-Cell tumor at a oral dose of 5 mg/kg after treatment with compound; format: functional; how it was run: as §4
# NCI-H460 [16] = assay: Percentage of body weight loss of CD1 mice after treatment with compound; format: functional, Homo sapiens; how it was run: as §3
# NCI-H460 [17] = assay: Complete response in CD1 mice with human Non-Small-Cell tumor at a oral dose of 9 mg/kg after treatment with compound; format: functional
# How it was run: (§7)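 Nude athymic CD1 mice, 8–10 weeks old, bearing s.c. human lung tumor xenografts (tumor fragments implanted in both flanks). Oral dosing on a q4dx4 schedule at 10 mL/kg, starting when tumors were visible but not measurable. A complete response was scored as no evidence of tumor for at least 10 days after the end of treatment.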
# NCI-H460 [18] = assay: Complete response CD1 mice with human Non-Small-Cell tumor xenograft at a oral dose of 15 mg/kg; format: functional; how it was run: as §4
# NCI-H460 [19] = assay: Complete response in CD1 mice with human Non-Small-Cell tumor at a oral dose of 15 mg/kg after treatment with compound; format: functional; how it was run: as §7
# NCI-H460 [20] = assay: No. of dead mice/ total no of mice with human Non-Small-Cell tumor xenograft at a oral dose of 5 mg/kg; format: ADME, organism-based; set-up: dose 5 mg/kg, route oral; settings: in vivo; how it was run: as §6
Compound,IC50 [1] [nM],further results
CC[C@@]1(O)C(=O)OCc2c1cc1n(c2=O)Cc2c-1nc1ccccc1c2/C=N/OCC(=O)O,2330,
CC[C@@]1(O)C(=O)OCc2c1cc1n(c2=O)Cc2c-1nc1ccc(OC)cc1c2/C=N/OC(C)(C)C,70,
CC[C@@]1(O)C(=O)OCc2c1cc1n(c2=O)Cc2c-1nc1ccccc1c2/C=N/OC(=O)c1ccccc1,1770,
CC[C@@]1(O)C(=O)OCc2c1cc1n(c2=O)Cc2c-1nc1ccccc1c2/C=N/OCC(=O)NCCCNS(=O)(=O)c1ccccc1[N+](=O)[O-],3000,
CC[C@@]1(O)C(=O)OCc2c1cc1n(c2=O)Cc2c-1nc1ccccc1c2/C=N/OC,40,
CC[C@@]1(O)C(=O)OCc2c1cc1n(c2=O)Cc2c-1nc1ccccc1c2/C=N/OC(C)(C)C(=O)OC(C)(C)C,140,
CC[C@@]1(O)C(=O)OCc2c1cc1n(c2=O)Cc2c-1nc1ccccc1c2/C=N/OCc1ccccc1,30,
CC[C@@]1(O)C(=O)OCc2c1cc1n(c2=O)Cc2c-1nc1ccccc1c2/C=N/OCc1ccc(N)cc1,25,
CC[C@@]1(O)C(=O)OCc2c1cc1n(c2=O)Cc2c-1nc1ccccc1c2/C=N/OCc1ncc[nH]1,210,
CC[C@@]1(O)C(=O)OCc2c1cc1n(c2=O)Cc2c-1nc1ccccc1c2/C(=N/O)c1ccccc1,5130,
CC[C@@]1(O)C(=O)OCc2c1cc1n(c2=O)Cc2c-1nc1ccc(O)cc1c2/C=N/OC(C)(C)C,130,
C=CCO/N=C/c1c2c(nc3ccccc13)-c1cc3c(c(=O)n1C2)COC(=O)[C@]3(O)CC,60,
CC[C@@]1(O)C(=O)OCc2c1cc1n(c2=O)Cc2c-1nc1ccccc1c2/C=N/OCc1c2ccccc2cc2ccccc12,190,
CC[C@@]1(O)C(=O)OCc2c1cc1n(c2=O)Cc2c-1nc1ccccc1c2/C=N/OCCN(C)C,300,
CC[C@@]1(O)C(=O)OCc2c1cc1n(c2=O)Cc2c-1nc1ccccc1c2/C=N/Oc1ccccc1,160,
CC[C@@]1(O)C(=O)OCc2c1cc1n(c2=O)Cc2c-1nc1ccccc1c2/C=N/OCc1ccc(-c2ccccc2)cc1,280,
CC[C@@]1(O)C(=O)OCc2c1cc1n(c2=O)Cc2c-1nc1ccccc1c2/C=N/OC(C)(C)CO,340,
CC[C@@]1(O)C(=O)OCc2c1cc1n(c2=O)Cc2c-1nc1ccc(O)cc1c2/C=N/OC,200,
CC[C@@]1(O)C(=O)OCc2c1cc1n(c2=O)Cc2c-1nc1ccccc1c2/C=N/OCC(=O)NCCCNC(=O)OC(C)(C)C,1700,
CC[C@@]1(O)C(=O)OCc2c1cc1n(c2=O)Cc2c-1nc1ccccc1c2/C=N/OC[C@H]1O[C@@H]2OC(C)(C)O[C@@H]2[C@H]2OC(C)(C)O[C@H]21,360,

Compound,IC50 [1] [nM],further results
CC[C@@]1(O)C(=O)OCc2c1cc1n(c2=O)Cc2c-1nc1ccccc1c2/C=N/OCC(=O)NCCCN,5200,
CC[C@@]1(O)C(=O)OCc2c1cc1n(c2=O)Cc2c-1nc1ccccc1c2/C(C)=N/OCc1ccccc1,130,
CC[C@@]1(O)C(=O)OCc2c1cc1n(c2=O)Cc2c-1nc1ccccc1c2/C=N/OCc1c(F)c(F)c(F)c(F)c1F,28,
CC[C@@]1(O)C(=O)OCc2c1cc1n(c2=O)Cc2c-1nc1ccccc1c2/C=N/OCc1ccc(C)cc1,20,
CC[C@@]1(O)C(=O)OCc2c1cc1n(c2=O)Cc2c-1nc1ccccc1c2/C=N/OCCC1CCCN(C)C1 (some centres undefined),100,
CC[C@@]1(O)C(=O)OCc2c1cc1n(c2=O)Cc2c-1nc1ccccc1c2/C=N/OCC1CO1 (some centres undefined),20,
CC[C@@]1(O)C(=O)OCc2c1cc1n(c2=O)Cc2c-1nc1ccccc1c2/C=N/OC(C)(C)C(=O)O,48000,
CC[C@@]1(O)C(=O)OCc2c1cc1n(c2=O)Cc2c-1nc1ccccc1c2/C=N/OCCN1CCOCC1,80,
CC[C@@]1(O)C(=O)OCc2c1cc1n(c2=O)Cc2c(/C=N/OC(C)(C)C)c3ccccc3[n+]([O-])c2-1,70,
CC[C@@]1(O)C(=O)OCc2c1cc1n(c2=O)Cc2c-1nc1ccccc1c2/C=N/O,32,
CC[C@@]1(O)C(=O)OCc2c1cc1n(c2=O)Cc2c-1nc1ccccc1c2/C=N/OCc1ccncc1,30,
CC[C@@]1(O)C(=O)OCc2c1cc1n(c2=O)Cc2c-1nc1ccccc1c2/C=N/OC(c1ccccc1)(c1ccccc1)c1ccccc1,1450,
CC[C@@]1(O)C(=O)OCc2c1cc1n(c2=O)Cc2c(/C=N/OC)c3ccccc3[n+]([O-])c2-1,2400,
CC[C@@]1(O)C(=O)OCc2c1cc1n(c2=O)Cc2c-1nc1ccccc1c2/C=N/OCCN,490,
CC[C@@]1(O)C(=O)OCc2c1cc1n(c2=O)Cc2c-1nc1ccccc1c2/C=N/OCc1ccc([N+](=O)[O-])cc1,17,
CC[C@@]1(O)C(=O)OCc2c1cc1n(c2=O)Cc2c-1nc1ccccc1c2/C=N/OCC1O[C@H](O)C(O)[C@H](O)[C@H]1O (some centres undefined),32000,
CCc1c2c(nc3ccc(O)cc13)-c1cc3c(c(=O)n1C2)COC(=O)[C@]3(O)CC [7-ETHYL-10-HYDROXYCAMPTOTHECIN],80,
CC[C@@]1(O)C(=O)OCc2c1cc1n(c2=O)Cc2cc3ccccc3nc2-1 [CAMPTOTHECIN],330,
CC[C@@]1(O)C(=O)OCc2c1cc1n(c2=O)Cc2cc3c(CN(C)C)c(O)ccc3nc2-1 [TOPOTECAN],1380,LCK [2]: 3.7; inhibition in vivo at 15 mg/kg (NCI-H460 [3]): 98%; inhibition in vivo at 9 mg/kg (NCI-H460 [4]): 91%; BWL [5]: 8%; CR (NCI-H460 [6]): 0; inhibition in vivo at 5 mg/kg (Homo sapiens): 80%; BWL (NCI-H460 [7]): 0%; Toxicity [8]: 0; Toxicity (NCI-H460 [9]): 0; CR [10]: 4; Toxicity [11]: 0; LCK (NCI-H460 [12]): 1.3; BWL [13]: 6%; inhibition in vivo at 15 mg/kg [14]: 99%; CR (NCI-H460 [15]): 0; BWL (NCI-H460 [16]): 0%; LCK (NCI-H460 [17]): 1.7; CR (NCI-H460 [18]): 0; LCK (NCI-H460 [19]): 2.1; Toxicity (NCI-H460 [20]): 0
